≈ marks a conversion by molar mass, not a printed value. Calls of active or inactive are those of the source. No cut-off for these calls is given here.
Assays:
[1] = Antimicrobial activity against Leuconostoc dextranicum ATCC 8086 after 18 hrs by spectrophotometry; format: functional, Leuconostoc mesenteroides subsp. dextranicum; details: Leuconostoc mesenteroides, ATCC 8086, 18 h
Procedure, shortened: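 Basal lactic-acid-bacteria medium with 0.2 µg/ml calcium pantothenate and 0.02 µg/ml pantethine; Phe and Tyr omitted, Trp at 3 µg/ml; phosphate raised fourfold and 100 µg/ml glutamine added. Aqueous stock (1 mg/ml) serially diluted, up to 200 µg/ml. Incubated at 30° for 18 h. Turbidity read at 625 nm against an uninoculated blank. MIC from at least six repeats.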

[2] = system: Lactiplantibacillus plantarum; assay: Antimicrobial activity against Lactobacillus plantarum ATCC 8014 after 18 hrs by spectrophotometry in presence of 40 ug/ml each of phenylalanine,tyrosine and tryptophan; format: functional
Escherichia coli = assay: Antimicrobial activity against Escherichia coli ATCC 9723 after 16 hrs by spectrophotometry; format: functional; details: ATCC 9723, 16 h
Procedure, shortened: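 Stock of 10 mg in 10 ml sterile water (slight warming), serially diluted into autoclaved medium tubes, tested up to 200 µg/ml. Incubated at 37° for 16 h after inoculation. Turbidity read at 625 nm against an uninoculated medium blank. MIC taken as the minimum inhibitory concentration, with controls and at least six repeat assays.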

[3] = (§1) Antimicrobial activity against Leuconostoc dextranicum ATCC 8086 after 18 hrs by spectrophotometry in presence of 40 ug/ml each of phenylalanine,tyrosine and tryptophan; format: functional, Leuconostoc mesenteroides subsp. dextranicum; details: Leuconostoc mesenteroides, ATCC 8086, 18 h
[4] = system: Lactiplantibacillus plantarum; assay: Antimicrobial activity against Lactobacillus plantarum ATCC 8014 after 18 hrs by spectrophotometry; format: functional; details: ATCC 8014, 18 h
Procedure, shortened: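 Basal lactic-acid-bacteria medium with 0.2 µg/ml calcium pantothenate and 0.02 µg/ml pantethine; phenylalanine and tyrosine omitted, and tryptophan lowered to 3 µg/ml; for this strain, Phe and Tyr at 1 µg/ml. Aqueous stock (1 mg/ml) serially diluted, up to 200 µg/ml. Incubated at 30° for 18 h. Absorbance read at 625 nm versus an uninoculated blank. MIC from at least six repeats.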

[5] = system: Leuconostoc mesenteroides subsp. dextranicum; assay: as §1; format: functional

| SMILES | MIC [1] | MIC ([2]; ATCC 8014, 18 h) | MIC (Escherichia coli) | MIC [3] | MIC [4] | MIC [2] | MIC [5] |
| --- | --- | --- | --- | --- | --- | --- | --- |
| NC(Cc1ccc(O)cc1Cl)C(=O)O (stereo not drawn) | 6 µg/mL (≈ 27.8 µM) | 200 µg/mL | 2 µg/mL (≈ 9.27 µM) | 200 µg/mL | 0.6 µg/mL (≈ 2.78 µM) | – | – |
| NC(Cc1ccc2ccccc2c1Br)C(=O)O (racemic) | 200 µg/mL (≈ 680 µM) | – | 200 µg/mL (≈ 680 µM) | – | 200 µg/mL (≈ 680 µM) | Active | Active |
| NC(Cc1ccc2ccccc2c1Cl)C(=O)O (racemic) | 20 µg/mL (≈ 80.1 µM) | – | > 200 µg/mL | – | 20 µg/mL (≈ 80.1 µM) | Active | Active |
| NC(Cc1ccc2ccccc2c1)C(=O)O (stereo not drawn) | > 200 µg/mL | – | > 200 µg/mL | – | > 200 µg/mL | – | – |
| NC(Cc1cccc2ccccc12)C(=O)O (stereo not drawn) | 200 µg/mL (≈ 929 µM) | – | > 200 µg/mL | – | 200 µg/mL (≈ 929 µM) | Active | Active |

Source: ChEMBL document CHEMBL3272115, “Synthesis and microbiological activities of beta-(1-chloro-2-naphthyl) alanine and beta-(1-bromo-2-naphthyl) alanine” (1976)
